From ChEMBL document CHEMBL4138104, “Indole carboxylic acid esters of melampomagnolide B are potent anticancer agents against both hematological and solid tumor cells” (Eur J Med Chem, 2017) come the findings set out here.

What all share (format): functional
A short description of experiment [1]: Cytotoxicity against human M9-ENL1 cells assessed as reduction in cell viability by trypan blue staining-based assay. The procedure, abridged: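 M9-ENL1 AML cells (MLL-ENL-transduced human blood cells) plated at 10^6 cells/mL in alpha-MEM with 5% human plasma, 20% FBS, SCF, IL-3, IL-7 and FLT3. Drug diluted from DMSO stock into PBS, final DMSO ≤0.5%. After 24 h exposure, dead cells assessed by trypan blue and by flow cytometry (Annexin V/PI or Annexin V/7-AAD). Viability normalized to vehicle; EC50 from dose-response curves; triplicate.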

Experiment [2] in a line: Potency index, ratio of melampomagnolide-B EC50 to compound EC50 for human M9-ENL1 cells. In outline:
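M9-ENL1 AML cells, derived by MLL-ENL transduction of human blood cells, were plated at 10^6 cells/mL in alpha-MEM with 5% human plasma, 20% FBS, SCF, IL-3, IL-7 and FLT3 ligand. Exposure was 24 h. Non-apoptotic (Annexin V/7-AAD double-negative) fraction was normalized to vehicle, in triplicate, to give EC50. PTL and MMB were run as reference controls.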

The species entered for another experiment is Rattus norvegicus. Description: Inhibition of colony formation of rat 9LSF cells at 5 to 20 uM after 48 hrs by colony formation assay. The procedure, abridged:
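9L-SF cells were seeded in 60 mm dishes to reach 50% confluence (6.65×10^4 cells/cm²) after 24 h. They were treated 48 h with drug serially diluted from DMSO stock (max 0.05% DMSO), then rinsed, trypsinized, counted and seeded in triplicate flasks for colonies. Lethally irradiated (25 Gy) feeders kept density at 2,000 cells/cm². Survival was normalized to control plating efficiency, with three experiments.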

The structures appear in SMILES notation. Calls of active or inactive are those of the source. The calls are words filed in the database; no cut-off is given here.

As a reminder, the EC50 is the concentration needed to bring the measured effect to its halfway point. `C=C1C(=O)O[C@@H]2[C@H]3O[C@]3(C)CC/C=C(/COC(=O)c3ccc4[nH]ccc4c3)CC[C@@H]12`: the 50% effective concentration (EC50) in experiment [1] was determined as 3000 nM. In addition, the “Ratio IC50” value in experiment [2] is 2 - 20.
The corresponding values for `C=C1C(=O)O[C@@H]2[C@H]3O[C@]3(C)CC/C=C(/COC(=O)Cc3c[nH]c4ccccc34)CC[C@@H]12` are 4000 nM and 2 - 20.
On to `C=C1C(=O)O[C@@H]2[C@H]3O[C@]3(C)CC/C=C(/COC(=O)c3ccc4cc[nH]c4c3)CC[C@@H]12`, for which the EC50 in experiment [1] stood at 2500 nM. The “Ratio IC50” value in experiment [2] is on record as 2 - 20.
As for `O=C(O)c1cc2ccccc2[nH]1`, the inhibition entry in the experiment listed under Rattus norvegicus is “Active”.
Still for that read-out and setting: then `C=C1C(=O)O[C@H]2[C@H]1CC/C(CO)=C\CC[C@@]1(C)O[C@@H]21`, with “Active”.
For the compound `C=C1C(=O)O[C@@H]2[C@H]3O[C@]3(C)CC/C=C(/COC(=O)Cc3c(C)n(C(=O)c4ccc(Cl)cc4)c4ccc(OC)cc34)CC[C@@H]12`, the EC50 in experiment [1] came to 2700 nM. Moreover, the “Ratio IC50” value in experiment [2] is listed as 2 - 20.
The corresponding values for `C=C1C(=O)O[C@@H]2[C@H]3O[C@]3(C)CC/C=C(/COC(=O)c3sc4ccccc4c3Cl)CC[C@@H]12` are 2100 nM and 2 - 20.
